# Screening data from PubChem BioAssay.
# This is one part of a sample in which hits are shown more often than they occur.
# PTEN del growth = PTEN-deleted cell growth suppression; HCT116 PTEN-null viability, CellTiter-Glo, 60 h; active compounds read low; viability, % at 10 µM; actives 1.2% (n = 140,000);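 active = viability at or below a set limit, 4 SD under the median of all tested compounds, cut at about 3.7% in these data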;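 note: PTEN knockout HCT116 line with beta catenin targeted HCT116 as companion control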
# H69AR inhibit = growth inhibitors of human H69AR lung tumor cells | H69AR lung tumor viability, ATP luminescence, 72 h; active compounds read low | viability, % at 10 µM | actives 6% (n = 85,000) | AID 598;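 active = viability at or below 40%; inactive = viability above 40%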;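 note: multidrug resistant small cell line overexpressing MRP-1 efflux transporter; 100% = mean luminescence of untreated control wells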
# HUVEC prolif 384 = inhibitors of human endothelial cell proliferation; HUVEC proliferation, CellTiter-Glo luminescence, 72 h; active compounds read low; viability, % at 10 µM (by protocol); actives 1.1% (n = 86,000); AID 648;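 active = viability at or below 30%; inactive = viability above 30%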;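 note: 100% = median luminescence of DMSO-only cell control wells on each plate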
# Lung fibro prol = blocks proliferation of human lung fibroblasts | LL 47 human lung fibroblast viability, ATP luminescence; active compounds read low | viability, % at 10 µM | actives 1.1% (n = 85,000);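 active = viability at or below 50% in the single dose screen; inactive = viability above 50%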;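 note: compound exposure lasted 72 h before the ATP readout; 100% = median luminescence of untreated cell-only wells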
#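 Material: human LL 47 lung fibroblast cells; quantity: 1,150 cells/well; medium: IMEM plus 15% FBS; doses: 0.1% DMSO in all compound wells; timing: overnight attachment after seeding, then 72 h compound exposure at 37 °C; detection: CellTiter-Glo luminescence; measure: % viability of median cell-only signal; controls: cell-only wells, no compound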
# bCat KO growth = beta-catenin-lacking colon tumor cell growth suppression; HCT116 beta-catenin knockout viability, CellTiter-Glo, 60 h; active compounds read low; viability, % at 10 µM; actives 1.5% (n = 140,000); AID 818;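 active = viability at or under a set limit, the compound median less 4 SD, cut at about 6% in these data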;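 note: 0% = Hyamine 1622 control at 20 µM and 100% = untreated cell control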
# * = called active by the depositor; nt = no result shown.
SMILES,PTEN del growth,H69AR inhibit,HUVEC prolif 384,Lung fibro prol,bCat KO growth
c1ccc(-c2nc(NCC3CCCO3)c3ccccc3n2)nc1 (stereo not given),6,nt,nt,nt,6.0*
CC1CCc2cccc3c2N1c1cc(C#N)c(C#N)cc1O3 (stereo not given),65,76,46,84,74
COc1cc(-c2nnc3sc(-c4ccncc4)nn23)cc(OC)c1OC,nt,61,74,99,nt
CCN(CC)c1ccc(NC(=O)c2cccc(F)c2)c(C)c1,22,28*,60,52,16
CCOC(=O)c1c(CN2CCN(C)CC2)oc2ccc(OC)cc12,97,88,92,105,98
Clc1ccc(C(c2nnnn2C2CCCC2)N2CCN(Cc3ccncc3)CC2)cc1 (stereo not given),73,nt,nt,nt,78
O=C(COc1c(Br)cc(Br)c2cccnc12)N1CCc2ccccc2C1,93,53,93,97,86
NC(=O)SCC(=O)Nc1ccc(Cl)cc1,97,nt,nt,nt,95
COC(=O)c1cn(CC(=O)N2C(C)CCCC2C)c2ccccc12 (stereo not given),99,75,99,109,96
Oc1ccc(N=C/C=C/c2cccc(Br)c2)cc1-c1nc2ccccc2s1,5,nt,nt,nt,5.1*
COc1ccc(CCNC(=O)c2ccc3nc(-c4ccco4)c(-c4ccco4)nc3c2)cc1OC,56,18*,48,102,64
COc1cc(-c2nnc3sc(-c4ccco4)nn23)cc(OC)c1OC,41,18*,77,86,44
C(=N\Nc1ncnc2sc3c(c12)CCC3)/c1ccncc1,3.3*,nt,nt,nt,10
CCN1c2ccccc2NC2N=C(OC)C(c3ccccc3)C21 (stereo not given),1.7*,1.4*,2.1*,7.0*,1.9*
O=C1c2ccccc2C(=O)C1c1ccnc2ccccc12,12,41,50,68,9
O/N=C1/CCc2nonc2/C1=N/O,92,nt,84,101,82
O=C(N1CCN(c2ccccn2)CC1)N1c2ccccc2Sc2ccccc21,13,34*,26*,55,9
CCCCn1c(=O)c(-[n+]2ccccc2)c([O-])c2ccccc21,98,90,86,101,94
O=C(CCSc1ccccc1)Nc1ccc(S(=O)(=O)N2CCOCC2)cc1,89,100,93,102,92
COc1cc2c(cc1NC(=O)c1ccncc1)oc1ccccc12,89,48,75,71,82
N#Cc1c(-c2ccc(Br)cc2)cc(-c2cccnc2)nc1N,91,nt,nt,nt,104
CCOc1cc(CNCCc2ccc(S(N)(=O)=O)cc2)cc(Cl)c1OCc1ccccc1,1.9*,nt,nt,nt,1.5*
CCOC(=O)c1oc2ccc(S(=O)(=O)n3nc(-c4ccc(OC)cc4)cc3N)cc2c1C,26,27*,74,79,21
Cn1c(Cn2cnc3ccccc32)nnc1SCc1ccccc1,95,nt,92,97,89
CC(C)(C)c1ccc(C(=O)NNC(=O)c2ccc(Cl)cc2)cc1,73,nt,nt,nt,74
SMILES,PTEN del growth,H69AR inhibit,HUVEC prolif 384,Lung fibro prol,bCat KO growth
Oc1ccccc1-c1nnc(SCCN2CCOCC2)n1Cc1ccccc1,2.4*,15*,88,24*,2.7*
Cc1cc2nc(C)n(CCCN)c2cc1C,70,13*,93,73,60
CN1CCN(CC(=O)N2CCn3c4c(c5cc(C6CCCCC6)ccc53)CCCC42)CC1 (stereo not given),1.6*,1.1*,2.7*,1.9*,1.3*
COCCCNCCCOc1ccc(Cl)cc1C(C)(C)C,3.1*,nt,nt,nt,4.0*
CC12CCC(c3c(C(=O)Nc4nccs4)nn(-c4ccccc4)c31)C2(C)C (stereo not given),1.6*,20*,100,69,1.4*
CCc1nnc2n1N=C(c1ccc(-c3cc(Cl)ccc3Cl)o1)CS2,1.7*,8.5*,104,92,1.4*
CCOc1cc(N2CCOCC2)c(OCC)cc1NC(C)C(=O)N1CCC(C)CC1 (stereo not given),85,nt,nt,nt,90
COc1ccc2[nH]c(=O)c(CN(Cc3nnnn3Cc3ccco3)C3CCCCC3)cc2c1,67,38*,69,97,76
CCOC(=O)c1c(C)c(C(=O)Nc2cc(OC)ccc2OC)c(C)n1CC,31,95,55,58,30
CCOc1cc(-c2c(C#N)c(N)nc3c2CCc2ccccc2-3)ccc1O,47,nt,nt,nt,50
Cc1ccc(/C(COc2ccccc2O)=N\O)cc1,74,nt,nt,nt,79
CCc1nc2ccc(F)cc2c(C(=O)NC2CCCCC2C)c1C (stereo not given),76,nt,nt,nt,70
O=C1CC(c2cccc(Cl)c2)CC(O)=C1C=NC1CCCC1 (stereo not given),96,nt,nt,nt,93
O=C(N/N=C/c1ccc([N+](=O)[O-])s1)c1ccncc1,2.5*,nt,nt,nt,2.5*
Cc1nn(-c2nc3ccccc3[nH]2)c(N)c1-c1ccccc1,7,20*,80,69,13
O=C(C1CC1)N1CCc2cc(Br)cc(S(=O)(=O)N3CCCCCC3)c21,77,37*,98,83,75
C=CCn1c(SCc2csc(C)n2)nc2sc3c(c2c1=O)CCC(C)C3 (stereo not given),55,31*,87,88,58
Cc1ccc2nc3sc(-c4nnc(-c5ccccc5[N+](=O)[O-])o4)c(N)c3cc2c1,92,nt,nt,nt,99
O=C(CSC1=NS(=O)(=O)c2ccccc21)Nc1ccccc1,104,19*,48,53,89
CCC(C)NC(=O)c1ccccc1NC(=O)COc1ccc(OC)cc1 (stereo not given),100,32*,89,84,97
Cc1ccccc1/C=N/Nc1ccnc2cc(Cl)ccc12,7,nt,nt,nt,11
COC(=O)c1ccc2c(c1)C(C)(C)C(/C=C/c1ccc(OC)c(OC)c1OC)=[N+]2C,0.6*,4.1*,5.3*,6.5*,4.9*
CCCC/C(C)=N/NC(=O)c1cn(-c2ccccc2)nc1-c1ccccc1,88,nt,nt,nt,87
Fc1cccc(Cl)c1CSc1nnnn1-c1ccc2c(c1)OCO2,72,15*,89,92,63
Cc1ccc(-c2nnn(CC(=O)Nc3ccc(S(=O)(=O)N4CCC(C)CC4)cc3)n2)cc1,56,21*,66,68,75
SMILES,PTEN del growth,H69AR inhibit,HUVEC prolif 384,Lung fibro prol,bCat KO growth
O=C(c1cc2n(n1)C(C(F)(F)F)CC(c1ccco1)N2)N1CCN(c2ccccn2)CC1 (stereo not given),101,96,98,106,98
C=CCn1c(SCC(=O)Nc2ccccc2OC)nnc1-c1ccco1,71,87,84,91,69
Cc1sc2nc(CSc3nc4ccccc4c(=O)n3CCCN3CCOCC3)[nH]c(=O)c2c1C,32,9.8*,60,86,42
Cc1ccc(-c2nnc(-c3ccncc3)n2-c2ccc(C)cc2)cc1,99,nt,nt,nt,96
Cc1cccc(-c2nc(CN3CCCC(C(=O)NC4CCCCC4)C3)c(C)o2)c1 (stereo not given),78,39*,60,109,73
Cc1ccc(C(=O)N/N=C/c2ccc([N+](=O)[O-])s2)cc1,1.3*,20*,36,49*,1.9*
